Converted amounts (≈) assume the structure as drawn.

Consider two compounds from ChEMBL document CHEMBL4033777, “Next-Generation Hypoxic Cell Radiosensitizers: Nitroimidazole Alkylsulfonamides” (J Med Chem, 2018).

The subject of data set [1] is HCT-116. The data set can be described thus: Hypoxia radiosensitization activity in human HCT116 cells assessed as survival ratio by measuring ratio of cell survival with radiation in absence to presence of compound at 0.11 mM preincubated for 1 hr followed by 6 to 29 Gy irradiation measured after 10 days by methylene blue staining-based cell counting method. It counts as functional.

The subject of data set [2] is HCT-116. The data set can be described thus: Hypoxia radiosensitization activity in human HCT116 cells assessed as survival ratio by measuring ratio of cell survival with radiation in absence to presence of compound at 0.11 mM preincubated for 1 hr followed by 6 to 29 Gy irradiation measured after 10 days by methylene blue staining-based cell counting method relative to misonidazole. Type of data set: functional.

For another data set, the system named is Mus musculus. The data set can be described thus: Drug level in NIH-III mouse assessed as maximum achievable dose at 10 ml/kg, iv. It counts as ADME. Particulars: in vivo. The method in brief:
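Non-tumor-bearing female NIH-III mice (~20 g) received freshly prepared solutions i.v. at 10 mL/kg in 0.9% saline with 1% DMSO, or saline with 2 molar equivalents NaHCO3 for phosphate prodrugs. MAD was the maximum dose that dissolved in the injection volume.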

The next data set relates to Plasma. The data set can be described thus: Cmax in plasma of NIH-III mouse xenografted with human HCT116 cells at 0.60 mmol/kg, iv administered as single dose by HPLC analysis. Type of data set: ADME, organism-based. Also noted: dose 0.6 mmol/kg, route intravenous. Conditions: in vivo. In short, it runs like this: (§1)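 Female NIH-III mice bearing subcutaneous HCT116 xenografts (10^6 cells inoculated). At ca. 300 mm3 tumor size, a single i.v. dose was given at the MAD or 75% of the MTD. Vehicle was 0.9% saline with 1% DMSO, or saline with 2 molar equivalents NaHCO3 for phosphate prodrugs. Plasma and tumor were sampled at multiple times by cardiac puncture and excision, assayed by HPLC, and analysed noncompartmentally.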
In general terms: Xenograft models place foreign cells or tissue in a host animal.

The nature of data set [3]: Tmax in plasma of NIH-III mouse xenografted with human HCT116 cells at 0.60 mmol/kg, iv administered as single dose by HPLC analysis. Type of data set: ADME, organism-based. Conditions: 0.6 mmol/kg. The method in brief:
(§2)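 Female NIH-III mice bearing subcutaneous HCT116 tumors (10^6 cells; ~300 mm3) got a single i.v. dose at the MAD or 75% of the MTD. Vehicle was saline with 1% DMSO, or saline with 2 equivalents of NaHCO3 for the phosphates. Plasma and tumor were sampled at multiple times by cardiac puncture and excision, drug was measured by HPLC, and Tmax came from noncompartmental analysis.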

Data set [4] is described as follows: Cmax in tumor of NIH-III mouse xenografted with human HCT116 cells at 0.60 mmol/kg, iv administered as single dose by HPLC analysis. It counts as ADME, organism-based, Neoplasm. More on the design: dose 0.6 mmol/kg, route intravenous. Conditions: in vivo. In short, it runs like this:
as §1

Data set [5] can be described thus: Tmax in tumor of NIH-III mouse xenografted with human HCT116 cells at 0.60 mmol/kg, iv administered as single dose by HPLC analysis. Type of data set: ADME, organism-based, Neoplasm. Particulars: 0.6 mmol/kg. In short, it runs like this: as §2
Data set [6] has as its system HCT-116. The data set can be described thus: In vivo hypoxia radiosensitization activity in human HCT116 cells xenografted in NIH-III mouse assessed as survival ratio by measuring ratio of cell survival with 12.5 Gy radiation in absence to presence of compound at 0.6 mmol/kg, iv pretreated as single dose for 10 mins followed by irradiation measured after 18 hrs by excision assay. Type of data set: functional.

For data set [7], the system named is HCT-116. The experiment in a line: Cytotoxicity against human HCT116 cells incubated for 4 hrs under aerobic condition measured after 5 days by sulforhodamine B assay. It counts as cell-based. In short, it runs like this:
(§3)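 STR-authenticated, mycoplasma-free HCT116 cells in αMEM + 5% FCS were seeded at 700 cells/well and allowed 2 h to attach. Drug was added from DMSO stocks (<1% DMSO) in serial 3-fold dilutions for 4 h, oxic or anoxic (Pd-catalyst anaerobic chamber, medium pre-equilibrated ≥3 days). After washing, cells regrew for 5 days before SRB staining and IC50 determination.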
(In general: Sulforhodamine B stains cellular protein and so reports cell mass.)

Data set [8] has as its system HCT-116. The experiment in a line: Cytotoxicity against human HCT116 cells at anoxic IC50 incubated for 1 hr at 21 degC by clonogenic survival assay. Particulars: hct-116, 1 h.
Data set [9] is described as follows: Solubility of the compound in alphaMEM containing 5% FCS and 1% DMSO by HPLC analysis. It counts as physicochemical. The method in brief: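 Saturated drug solutions were incubated at 37 °C in αMEM with 5% FCS and 1% DMSO. Dissolved drug was quantified by HPLC.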
Data set [10] relates to HCT-116. The data set can be described thus: Cytotoxicity against human HCT116 cells incubated for 4 hrs under anaerobic condition measured after 5 days by sulforhodamine B assay. It counts as functional, cell-based. The method in brief: as §3
Data set [11] relates to HCT-116. The data set can be described thus: Hypoxic cytotoxicity ratio of IC50 for human HCT116 cells under oxic condition to IC50 for human HCT116 cells under anoxic condition. The method in brief: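 HCT116 cells, 700 per well and attached 2 h, got a 4 h exposure to 3-fold serial dilutions (<1% DMSO) under air or in a Pd-catalyst anaerobic chamber with pre-equilibrated medium. Cells were washed, regrown 5 days, and stained with sulforhodamine B to give IC50. HCR = oxic IC50 / anoxic IC50.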

Data set [12] relates to HCT-116. The data set can be described thus: Hypoxia radiosensitization activity in human HCT116 cells assessed as survival ratio by measuring ratio of cell survival with 15 Gy radiation in absence to presence of compound at anoxic IC50 preincubated for 1 hr followed by 15 Gy irradiation measured after 10 days by methylene blue staining-based cell counting method. It counts as functional. In short, it runs like this: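 Anoxic HCT116 cells were seeded at 10^5/well and treated at the anoxic IC50 concentration for 1 h at room temperature. They were irradiated with 15 Gy (60Co, ~2 Gy/min) in a sealed steel box, then plated clonogenically. Colonies of >50 cells were counted […]. SR15 = survival with radiation / survival with drug + radiation.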

Data set [13] deals with HCT-116. The data set can be described thus: Hypoxia radiosensitization activity in human HCT116 cells assessed as sensitizer enhancement ratio by measuring ratio of radiation dose for 1% survival in absence to presence of compound at 0.03 mM preincubated for 1 hr followed by irradiation measured after 10 days by methylene blue staining-based cell counting method. Type of data set: functional.

The test system of data set [14] is HCT-116. The data set can be described thus: Hypoxia radiosensitization activity in human HCT116 cells assessed as sensitizer enhancement ratio by measuring ratio of radiation dose for 1% survival in absence to presence of compound at 0.03 mM preincubated for 1 hr followed by irradiation measured after 10 days by methylene blue staining-based cell counting method relative to misonidazole. It counts as functional.

For data set [15], the system named is HCT-116. The data set can be described thus: Hypoxia radiosensitization activity in human HCT116 cells assessed as survival ratio by measuring ratio of cell survival with radiation in absence to presence of compound at 0.03 mM preincubated for 1 hr followed by 6 to 29 Gy irradiation measured after 10 days by methylene blue staining-based cell counting method. Type of data set: functional.

For data set [16], the system named is HCT-116. The data set can be described thus: Hypoxia radiosensitization activity in human HCT116 cells assessed as survival ratio by measuring ratio of cell survival with radiation in absence to presence of compound at 0.03 mM preincubated for 1 hr followed by 6 to 29 Gy irradiation measured after 10 days by methylene blue staining-based cell counting method relative to misonidazole. It counts as functional.

The subject of data set [17] is HCT-116. The experiment in a line: Cytotoxicity against human HCT116 cells at anoxic IC50 incubated for 1 hr at 21 degC by sulforhodamine B assay. Conditions: hct-116, 1 h. It counts as cell-based.

As to `O=[N+]([O-])c1nccn1CS(=O)(=O)NCCO`, the Ratio is on record as 1.8 with HCT-116 [1] and 2.4 in the data set on HCT-116 [6]. Further, the “fold change (FC)” value with HCT-116 [2] amounted to 0.47. Further, the Drug uptake with Mus musculus came out at 0.6 mmol/kg. For the same compound, the values for the Cmax (in the data set on Plasma; in [4]) were 570 µM and 94 µM, respectively. The Tmax (in general, the time at which the peak concentration occurs) is 5 min in data set [3] and 10 min in data set [5]. For the same compound, the IC50 (usually the concentration at which inhibition is half-maximal) in the data set with HCT-116 [7] is 0.38 to 4.8 mM. In the data set with HCT-116 [8], the Activity entry is reported as “Non-Toxic”.

For the compound `O=[N+]([O-])c1nccn1CS(=O)(=O)N1CCOCC1`, the concentration in solution in data set [9] (solubility) was 1080 µM (≈ 298 µg/mL). For the same compound, the figures for the IC50 with HCT-116 [10] and in the data set on HCT-116 [7] were 30 µM and 0.38 to 4.8 mM, respectively. Further, in the data set on HCT-116 [11], the “Ratio IC50” value came out at 11. For the same compound, the Ratio in the data set on HCT-116 [12] came to 3.8; in the data set with HCT-116 [13] it was 1.11; in the data set on HCT-116 [15], 2. Further, the entries for the “fold change (FC)” value in the data set on HCT-116 [14] and in the data set on HCT-116 [16] were 0.87 and 0.58, respectively. The Activity result in the data set with HCT-116 [17] is “Non-Toxic”.
